Format in all cases: functional, cell-based
The subject of experiment [1] is HepG2. The experiment can be described thus: Induction of autophagy in human HepG2 cells assessed as decrease in ATG4a protein level up to 20 uM measured after 24 hrs by Western blot analysis. The essentials: (§1)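 HepG2 cells exposed 24 h to test agent at final 1, 5, 10 or 20 μM. Lysis in RIPA buffer with protease inhibitor cocktail. Proteins resolved on 12% SDS-PAGE, blotted to nitrocellulose, and probed with antibodies to LC3B, P62, ATG5, ATG7, ATG4a and ATG4b. GAPDH served as loading control. Autophagosome formation was read as the LC3B II/I ratio.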
(In western blotting, separated proteins are transferred to a membrane and probed.)

Another experiment has as its system A549. The experiment can be described thus: Cytotoxicity against human A549 cells by MTT assay. In general terms: Formazan colour is commonly taken as a measure of viable cells.
The subject of experiment [2] is HepG2. In words: Cytotoxicity against human HepG2 cells by MTT assay.
The test system of a further experiment is NCI-H460. The experiment can be described thus: Cytotoxicity against human H460 cells by MTT assay.
The subject of experiment [3] is HepG2. The experiment can be described thus: Induction of autophagy in human HepG2 cells assessed as increase in LC3B2/1 ratio up to 20 uM measured after 24 hrs by Western blot analysis. In outline: as §1
Experiment [4] deals with HepG2. The experiment can be described thus: Induction of autophagy in human HepG2 cells assessed as increase in ATG5 protein level up to 20 uM measured after 24 hrs by Western blot analysis. In outline:
as §1

The subject of a further experiment is HCT-116. In words: Cytotoxicity against human HCT116 cells by MTT assay.
In experiment [5] the test system is HepG2. In words: Induction of autophagy in human HepG2 cells assessed as increase in ATG7 protein level up to 20 uM measured after 24 hrs by Western blot analysis. The essentials:
as §1

Experiment [6] concerns HepG2. The experiment can be described thus: Induction of autophagy in human HepG2 cells assessed as increase in ATG4b protein level up to 20 uM measured after 24 hrs by Western blot analysis. The essentials:
as §1

For experiment [7], the system named is HepG2. The experiment can be described thus: Induction of autophagy in human HepG2 cells assessed as decrease in P62 protein level measured after 24 hrs by Western blot analysis. In outline:
as §1

5 molecules from ChEMBL document CHEMBL4316660, “Isarubrolones Containing a Pyridooxazinium Unit from Streptomyces as Autophagy Activators” (J Nat Prod, 2019) can be followed below.

The term IC50 denotes the concentration that inhibits the measured activity by half.

Calls of active or inactive are those of the source. The calls are words filed in the database; no cut-off is given here.

As for `CC[C@@H](O)c1nc(C)cc2c1C(=O)c1cc(=O)c3c(c(O)c1-2)O[C@@H]1O[C@H](C)[C@@H](OC)[C@@H](O)[C@]31O`, the outcome with HepG2 [1], with HepG2 [3], in the experiment with HepG2 [4], with HepG2 [5] and with HepG2 [6] was Active. Further, the IC50 with A549, in the experiment on HepG2 [2], with NCI-H460 and in the experiment with HCT-116 was 770 to 1800 µM in each case. In addition, the Activity entry with HepG2 [7] is “Dose-dependent effect”.
Take `CC[C@@H](O)C(=O)C1=C2C=C(C)Oc3c4c(c(=O)cc(c32)C1=O)[C@]1(O)[C@H](O4)O[C@H](C)[C@@H](OC)[C@H]1O`: the result in the experiment with HepG2 [1], in the experiment on HepG2 [3], in the experiment on HepG2 [4], with HepG2 [5] and with HepG2 [6] was Active. In addition, in the experiment with HepG2 [7], the Activity entry is “Dose-dependent effect”.
As to `CC[C@H]1O[C@@](C)(O)C[n+]2c(C)cc3c(c21)C(=O)c1cc(=O)c2c(c(O)c1-3)O[C@@H]1O[C@H](C)[C@@H](OC)[C@@H](O)[C@]21O`, the result in the experiment with HepG2 [1], in the experiment on HepG2 [3], in the experiment with HepG2 [4], in the experiment with HepG2 [5] and in the experiment on HepG2 [6] was Active. Moreover, the IC50 in the experiment with A549, in the experiment with HepG2 [2], in the experiment on NCI-H460 and in the experiment on HCT-116 was 190 to 530 µM in each case. Also, in the experiment with HepG2 [7], the Activity result is “Dose-dependent effect”.
Consider `CC[C@H]1OC(=O)C[n+]2c(C)cc3c(c21)C(=O)c1cc(=O)c2c(c(O)c1-3)O[C@@H]1O[C@H](C)[C@@H](OC)[C@@H](O)[C@]21O`, for which the outcome in the experiment with HepG2 [1], in the experiment with HepG2 [3], in the experiment with HepG2 [4], in the experiment with HepG2 [5] and in the experiment on HepG2 [6] was Active. Also, in the experiment with HepG2 [7], the Activity result is “Dose-dependent effect”.
Turning to `CCCC(=O)C1=C2C=C(C)Oc3c4c(c(=O)cc(c32)C1=O)[C@]1(O)[C@H](O4)O[C@H](C)[C@@H](OC)[C@H]1O`, the outcome in the experiment with HepG2 [1], in the experiment on HepG2 [3], in the experiment on HepG2 [4], in the experiment with HepG2 [5] and in the experiment on HepG2 [6] was Active. Besides, in the experiment on HepG2 [7], the Activity result was “Dose-dependent effect”.
